M4 ag: agonists of human muscarinic M4 receptor (CHRM4); P08173; CHO-K1 hM4/Gqi5, Fluo-8 calcium fluorescence; vehicle 0%, full acetylcholine response 100%; activation, % at 3 µM; 360,000 compounds, 0.14% hits; AID 624127;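 active means activation above the run mean over all test wells plus 3 SD, cut at about 32% in these data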;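 further: peak over basal fluorescence ratio per well then scaled between controls; 0% = DMSO wells and 100% = acetylcholine at EC100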
CHRM4 PAM: positive allosteric modulators of human muscarinic M4 receptor. P08173. CHO-K1 hM4/Gqi5, Fluo-8 calcium fluorescence, ACh EC20; 0% = ACh EC20, 100% = maximal ACh. activation, % at 3 µM. 360,000 compounds, 0.4% hits. AID 624126;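 active means activation above its plate's cutoff, the mean activation of sample wells plus 3 SD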
M5 antag: blocks acetylcholine activation of human M5 receptor | P08912 | CHO-hM5 cells, Fluo-8 calcium fluorescence, ACh EC80 | inhibition, % at 3 µM | 360,000 compounds, 0.59% hits;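 active means inhibition above a per-plate cutoff, the mean of that plate's test compounds plus 3 SD, cut at about 27% in these data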;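 further: 0% = acetylcholine EC80 with DMSO and 100% = DMSO without agonist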
CHRM5 PAM: CHRM5 positive allosteric modulation; 360,000 compounds, 0.3% hits; AID 624038; activation, % at 3 µM; CHO-K1 hM5, Fluo-8 calcium, ACh EC20 PAM; 0% = ACh EC20, 100% = ACh EC100;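 active means activation above the run cutoff, the mean activation of all test compounds plus 3 SD, cut at about 18% in these data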
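System: CHO-K1 hM5 cells. Reagent: acetylcholine, EC20 level. Compound dosing: single dose, 3 µM nominal final test concentration. Timing: Post-acetylcholine fluorescence recording 140 s. Detection: Fluo-8 calcium fluorescence. Read-out: % activation, ACh-normalized. Benchmarks: ACh EC20 and EC100 wells. Repeats: singlicate, one well per test compound.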
M4 antag: blocks acetylcholine activation of human M4 receptor | CHO-hM4 cells, ACh EC80, Fluo-8 calcium fluorescence | P08173 | inhibition, % at 3 µM | 360,000 compounds, 0.73% hits;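 active means inhibition above its plate's cutoff, the mean inhibition of sample wells plus 3 SD, cut at about 27% in these data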;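 further: 0% = acetylcholine EC80 with DMSO and 100% = DMSO without agonist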
M5 ag: CHRM5 agonism in calcium assay. P08912. CHO-K1 hM5 cells, Fluo-8 calcium fluorescence; 0% DMSO wells, 100% maximal acetylcholine response. activation, % at 3 µM. 360,000 compounds, 0.19% hits;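 active means activation above the run's mean over test compounds plus 3 SD, cut at about 23% in these data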;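 further: signal is peak over basal fluorescence ratio across the kinetic read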
Numbers without * were called inactive. Hits are enriched below; roughly 1.9% of the tested compounds scored in any of these assays.

SMILES	M4 ag	CHRM4 PAM	M5 antag	CHRM5 PAM	M4 antag	M5 ag
CCN(CC)S(=O)(=O)c1ccc(C(=O)NCc2ccc3c(c2)cc(C)n3C)cc1	1	-17	-2	-2	55*	2
Cc1ccc(S(=O)(=O)N(CC(=O)Nc2ccccc2)C(=O)N2CCN(C)CC2)cc1	0	20*	2	3	1	1
O=c1[nH]c2cc(F)ccc2c2ccc(F)cc12	1	-2	-9	19*	-13	-2
O=C(NCC(=O)N(c1ccc(F)cc1)C(C(=O)NC1CCCC1)c1cccnc1)c1ccco1 (stereo not drawn)	-1	-4	12	1	-12	-2
Cc1ccc(OCC(O)Cn2c(=N)n(Cc3ccccc3)c3ccccc32)cc1 (stereo not drawn)	33*	-24	10	-7	12	3
COc1ccc(OCC(=O)NNC(=S)NC(=O)C2CC2)cc1	0	9	-6	-2	-11	-4
Cn1nc(C(=O)NCCN2CCOCC2)c2ccccc2c1=O	1	-4	-3	-3	9	-2
CCN(CC(=O)Nc1ccc2c(c1)OCCO2)C(=O)/C=C/c1ccc(OC)cc1OC	5	0	17	-8	-3	-3
CCOC(=O)[C@]12CCCC=C1N(CCc1ccc(OC)c(OC)c1)C(=O)[C@H](CC(=O)N1CCCC1)C2	3	7	-5	8	-7	3
CCC(c1nnnn1-c1ccc(OC)cc1)N1CCN(C/C=C/c2ccccc2)CC1 (stereo not drawn)	6	-5	14	-17	-18	-7
Cn1c(N)c(C(=O)NCc2ccccc2)sc1=S	2	36*	9	0	-2	-2
CCOC(=O)c1c(C)noc1CP(=O)(c1ccccc1)c1ccccc1	1	18*	-7	12	-3	-9
Brc1ccc(-c2nnc3c4ccccc4nc(N4CCOCC4)n23)cc1	1	40*	-2	6	1	3
CN(C)c1ccc(/C=C/C(=O)c2cccc(Br)c2)cc1	349*	-18	57*	-24	63*	78*
CCOc1cc(/C=N/NC(=O)c2nnn(-c3nonc3N)c2C)ccc1OCc1cccc(F)c1	1	5	-15	2	-10	0
O=C1c2cccc3c(N4CCCCC4)ccc(c23)C(=O)N1c1ccc(O)cc1	11	1	18	-9	4	21
Cc1ccc(C(=O)NCC(=O)NCC(=O)OCc2ccc(Oc3ccc([N+](=O)[O-])cc3)cc2)cc1	14	-15	31*	-22	19	2
O=C(O)CCC(=O)Nc1sc2c(c1C(=O)Nc1cccc3ccccc13)CCCCC2	1	0	1	1	1	0
N[C@@]12CCc3nonc3[C@]1(O)CC(c1ccccc1)=[N+]2[O-]	1	26*	0	10	1	1
COCCCC1CCN(C(=O)C2CCC(=O)N(Cc3ccccc3F)C2)CC1 (stereo not drawn)	1	0	4	6	5	-3
COc1ccc(OCc2nnc(SCC(=O)Nc3cccc(C(C)=O)c3)o2)cc1	11	3	-2	-7	-7	4
Cc1snc(SCc2ccc(F)cc2)c1C#N	-1	18*	-4	2	-11	-3
O=C(c1ccc(CSc2nc3ccncc3[nH]2)cc1)N1CCN(c2cccc(Cl)c2)CC1	19	-12	35*	-19	10	6
O=C(/C=C/c1ccccc1)NC(NC(=S)Nc1cc(Cl)ccc1Cl)C(Cl)(Cl)Cl (stereo not drawn)	11	-8	51*	-16	15	2
OC(CCN1CC2CCC(CC2)C1)(Cc1ccccc1)c1ccco1 (stereo not drawn)	2	-16	27*	-39	34*	-11
O=C(COC(=O)c1ccco1)Nc1ccc(N2CCOCC2)cc1	1	6	-1	4	-15	2
COc1cc2c(cc1Cl)/C(=C\CCN(C)C)c1ccccc1S2	8	-35	25	-18	33*	-4
